Converted amounts (≈) assume the structure as drawn. The source made the active and inactive calls. The calls are words filed in the database; no cut-off is given here.
Experiments:
[1] = system: Mycobacterium tuberculosis H37Rv; test: Inhibition of PKS13 in Mycobacterium tuberculosis H37Rv assessed as reduction in bacterial growth after […] by MABA
Vero = test: Cytotoxicity against African green monkey Vero cells after 72 hrs by MABA; format: cell-based; conditions: Chlorocebus sabaeus
[2] = Selectivity index, ratio of IC50 for African green monkey Vero cells to MIC=<90 for Mycobacterium tuberculosis H37Rv; format: toxicity; conditions: read-out: Selectivity Index
Method in brief: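 Vero (African green monkey kidney) cytotoxicity IC50 by MABA, divided by the MABA MIC against M. tuberculosis H37Rv to give SI = IC50/MIC.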

[3] = system: Mycobacterium tuberculosis; test: Antitubercular activity against Mycobacterium tuberculosis H37Rv infected in Balb/C mouse assessed as reduction in bacterial growth in mouse serum at 100 mg/kg, po administered via gavage after 30 to 120 mins by MABA; format: functional, organism-based
Method in brief: (§1)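 Oral serum inhibition titration. Six-week female BALB/c mice (20 g) gavaged with 100 mg/kg compound suspended in 0.5% carboxymethylcellulose. Isoniazid 10 mg/kg was the positive control and vehicle alone the negative control. Cardiac blood taken at 30, 60 and 120 min and serum separated. Serum two-fold serially diluted with 10^4 CFU M. tuberculosis H37Rv, incubated 7 days, read by MABA.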

[4] = system: Mycobacterium tuberculosis; test: Antitubercular activity against Mycobacterium tuberculosis by microdilution method; format: functional
Method in brief: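 Whole-cell MIC against M. tuberculosis strain H37Rv, measured by the microplate Alamar Blue assay (MABA) following a previously reported procedure; MIC values given in […].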

MRC5 = test: Cytotoxicity against human MRC5 cells after 48 hrs by CellTiter96 AQueous one solution assay; format: cell-based; conditions: MRC5, 48 h
Method in brief: (§2)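 Human cell cytotoxicity. QSG-7701 and HEK293 grown in DMEM; MRC-5 and HFL-1 grown in DMEM/F12. Both media carried 10% FBS with penicillin/streptomycin, 37°C, 5% CO2. Cells seeded at 5,000/well, incubated overnight, then exposed to compound for 48 h. CellTiter 96 AQueous One added for 1 h, absorbance read at 490 nm. IC50 is the mean of three independent experiments.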

HFL1 = test: Cytotoxicity against HFL1 cells after 48 hrs by CellTiter96 AQueous one solution assay; format: cell-based; conditions: Homo sapiens, HFL1, 48 h; method in brief: as §2
[5] = Cytotoxicity against human QSG7701 cells after 48 hrs by CellTiter96 AQueous one solution assay; format: cell-based; conditions: QSG7701, 48 h; method in brief: as §2
HEK293 = test: Cytotoxicity against human HEK293 cells after 48 hrs by CellTiter96 AQueous one solution assay; format: cell-based; conditions: HEK293, 48 h; method in brief: as §2
[6] = Metabolic stability in human liver microsomes assessed as parent compound remaining at 10 uM after 60 mins in presence of NADPH; format: ADME, microsome; conditions: read-out: Stability
[7] = Selectivity index, ratio of IC50 for human MRC5 cells to MIC=<90 for Mycobacterium tuberculosis H37Rv; format: toxicity; conditions: read-out: Selectivity Index
[8] = Selectivity index, ratio of IC50 for human HFL1 cells to MIC=<90 for Mycobacterium tuberculosis H37Rv; format: toxicity; conditions: read-out: Selectivity Index
[9] = Selectivity index, ratio of IC50 for human QSG7701 cells to MIC=<90 for Mycobacterium tuberculosis H37Rv; format: toxicity; conditions: read-out: Selectivity Index
[10] = Selectivity index, ratio of IC50 for human HEK293 cells to MIC=<90 for Mycobacterium tuberculosis H37Rv; format: toxicity; conditions: read-out: Selectivity Index
[11] = system: Mycobacterium tuberculosis; test: Antitubercular activity against Mycobacterium tuberculosis H37Rv infected in Balb/C mouse assessed as reduction in bacterial growth in mouse serum at 100 mg/kg, po administered via gavage after 30 mins dose by MABA; format: functional, organism-based; method in brief: as §1

SMILES	MIC=<90 [1]	also measured
COc1ccc2oc(=O)c3c(oc4ccc(O)c(CN5CCCCC5)c43)c2c1	4 µg/mL	–
CCOC(=O)c1c(-c2ccccc2)oc2ccc3c(c12)CN(C1CC1)CO3	16 µg/mL	–
Cc1ccc2oc(=O)c3c(oc4ccc(O)c(CN5CCCCC5)c43)c2c1	0.5 µg/mL	IC50 (Vero): 8 µg/mL (≈ 22 µM); selectivity ratio [2]: 16
CCOC(=O)c1c(-c2cc(C)c(C)cc2OC)oc2ccc(O)c(CN3CCCCC3)c12	4 µg/mL	–
CCOC(=O)c1c(-c2ccc(F)cc2)oc2ccc(O)c(CN3CCCCC3)c12	0.5 µg/mL	IC50 (Vero): 16 µg/mL (≈ 40.3 µM); selectivity ratio [2]: 32; Activity [3]: inactive
CCOC(=O)c1c(-c2ccccc2)oc2ccc3c(c12)CN(C1CCCC1)CO3	2 µg/mL	–
Cc1ccc2oc(=O)c3c(oc4ccc5c(c43)CN(CC3CC3)CO5)c2c1	4 µg/mL	–
CCOC(=O)c1c(-c2ccccc2)oc2ccc(O)c(CN3CCCC3)c12	2 µg/mL	–
CCOC(=O)c1c(-c2ccccc2)oc2ccc(O)cc12	> 64 µg/mL	–
CCNC(=O)c1c(-c2ccccc2)oc2ccc(O)c(CN3CCCCC3)c12	4 µg/mL	–
CCOC(=O)c1c(-c2ccc(OC)cc2OC)oc2ccc(O)c(CN3CCCCC3)c12	16 µg/mL	–
CCOC(=O)c1c(-c2ccccc2)oc2ccc(O)c(CN3CCN(C)CC3)c12	> 64 µg/mL	–
COc1ccc2oc(=O)c3c(oc4ccc5c(c43)CN(CC3CC3)CO5)c2c1	16 µg/mL	–
O=C(NC1CC1)c1c(-c2ccccc2)oc2ccc(O)c(CN3CCCCC3)c12	8 µg/mL	–
CCOC(=O)c1c(-c2ccc(OC)cc2)oc2ccc3c(c12)CN(CC1CC1)CO3	2 µg/mL	–
O=c1oc2ccccc2c2oc3ccc4c(c3c12)CN(C1CCCCC1)CO4	16 µg/mL	–
CCOC(=O)c1c(-c2ccc(C)cc2)oc2ccc3c(c12)CN(CC1CC1)CO3	4 µg/mL	–
Cc1cc2oc(=O)c3c(oc4ccc5c(c43)CN(CC3CC3)CO5)c2cc1C	8 µg/mL	–
O=c1oc2ccccc2c2oc3ccc4c(c3c12)CN(C1CCCC1)CO4	0.5 µg/mL	IC50 (Vero): 0.5 µg/mL (≈ 1.38 µM); selectivity ratio [2]: 1
CCOC(=O)c1c(-c2ccc(Br)cc2OC)oc2ccc(O)c(CN3CCCCC3)c12	> 64 µg/mL	–
O=C(NCc1ccccc1)c1c(-c2ccccc2)oc2ccc(O)c(CN3CCCCC3)c12	16 µg/mL	–
CCOC(=O)c1c(-c2ccccc2)oc2ccc(O)c(CN3CCC(CO)CC3)c12	16 µg/mL	–
O=c1oc2cc(F)ccc2c2oc3ccc(O)c(CN4CCCCC4)c3c12	1 µg/mL	IC50 (Vero): 8 µg/mL (≈ 21.8 µM); selectivity ratio [2]: 8
CCOC(=O)c1c(-c2ccccc2)oc2ccc(O)c(CN3CCCCC3)c12	2 µg/mL	–
O=c1oc2ccc(Cl)cc2c2oc3ccc4c(c3c12)CN(CC1CC1)CO4	16 µg/mL	–

SMILES	MIC=<90 [1]	also measured
O=C(O)c1c(-c2ccccc2)oc2ccc(O)c(CN3CCCCC3)c12	> 64 µg/mL	–
CCOC(=O)c1c(-c2ccccc2)oc2ccc3c(c12)CN(CCC(C)C)CO3	4 µg/mL	–
O=C(NC12CC3CC(CC(C3)C1)C2)c1c(-c2ccccc2)oc2ccc(O)c(CN3CCCCC3)c12	> 64 µg/mL	–
O=c1oc2ccc(Br)cc2c2oc3ccc4c(c3c12)CN(CC1CC1)CO4	8 µg/mL	–
COc1ccc2c(c1)oc(=O)c1c2oc2ccc3c(c21)CN(CC1CC1)CO3	2 µg/mL	–
CCOC(=O)c1c(-c2ccc(C(F)(F)F)cc2)oc2ccc(O)c(CN3CCCCC3)c12	8 µg/mL	–
O=C(Nc1ccccc1)c1c(-c2ccccc2)oc2ccc(O)c(CN3CCCCC3)c12	8 µg/mL	–
CCCN(CCC)Cc1c(O)ccc2oc(-c3ccccc3)c(C(=O)OCC)c12	8 µg/mL	–
O=c1oc2ccccc2c2oc3ccc(O)cc3c12	> 64 µg/mL	–
CCOC(=O)c1c(-c2cc(C)ccc2OC)oc2ccc3c(c12)CN(CC1CC1)CO3	8 µg/mL	–
CCOC(=O)c1c(-c2ccccc2)oc2ccc(O)c(CN3CCOCC3)c12	> 64 µg/mL	–
CCOC(=O)c1c(-c2ccccc2)oc2ccc(O)c(CN3CCC(C)CC3)c12	2.5 µM	IC50 (Vero): 16 µg/mL (≈ 40.7 µM); selectivity ratio [2]: 16; Activity [3]: inactive
CCOC(=O)c1c(-c2ccc(OC)cc2)oc2ccc(O)c(CN3CCCCC3)c12	16 µg/mL	–
O=c1oc2ccc(F)cc2c2oc3ccc4c(c3c12)CN(CC1CC1)CO4	16 µg/mL	–
CCOC(=O)c1c(-c2ccc(F)cc2OC)oc2ccc(O)c(CN3CCCCC3)c12	8 µg/mL	–
CCOC(=O)c1c(-c2ccccc2)oc2ccc(OC)c(CN3CCCCC3)c12	16 µg/mL	–
O=c1oc2cc(Br)ccc2c2oc3ccc(O)c(CN4CCCCC4)c3c12	1 µg/mL	IC50 (Vero): 8 µg/mL (≈ 18.7 µM); selectivity ratio [2]: 8
CCOC(=O)c1c(NC(=O)c2c(F)c(F)c(F)c(F)c2F)sc(C(N)=O)c1C	–	MIC [4]: 0.5 µM (≈ 0.211 µg/mL)
O=c1oc2cc(Cl)c(Cl)cc2c2oc3ccc4c(c3c12)CN(CC1CC1)CO4	> 64 µg/mL	–
O=c1oc2ccccc2c2oc3ccc4c(c3c12)CN(CC1CC1)CO4	2 µg/mL	–
CCOC(=O)c1c(-c2ccccc2)oc2ccc3c(c12)CN(CC1CC1)CO3	1 µg/mL	IC50 (Vero): 8 µg/mL (≈ 21.2 µM); selectivity ratio [2]: 8
COc1ccc2c(c1)oc(=O)c1c2oc2ccc(O)c(CN3CCCCC3)c21	0.25 µg/mL	IC50 (Vero): 4 µg/mL (≈ 10.5 µM); selectivity ratio [2]: 16; IC50 (MRC5): > 50 µg/mL; IC50 (HFL1): 50.2 µg/mL (≈ 132 µM); IC50 [5]: 38.8 µg/mL (≈ 102 µM); IC50 (HEK293): > 50 µg/mL; Activity [3]: Active; remaining at 1 h, 10 µM [6]: 45.5%; selectivity ratio [7]: > 100; selectivity ratio [8]: > 100; selectivity ratio [9]: > 100; selectivity ratio [10]: > 100
O=c1oc2ccccc2c2oc3ccc(O)c(CN4CCCCC4)c3c12	0.125 to 0.25 µg/mL	IC50 (Vero): 4 µg/mL (≈ 11.4 µM); selectivity ratio [2]: 16 to 32; IC50 (MRC5): > 50 µg/mL; IC50 (HFL1): > 50 µg/mL; IC50 [5]: > 50 µg/mL; IC50 (HEK293): > 50 µg/mL; Activity [3]: Active; Activity [11]: Active; remaining at 1 h, 10 µM [6]: 14.5%; selectivity ratio [7]: > 100; selectivity ratio [8]: > 100; selectivity ratio [9]: > 100; selectivity ratio [10]: > 100
COC(=O)c1c(NC(=O)c2c(F)c(F)c(F)c(F)c2F)sc2c1CCCCC2	–	MIC [4]: 1 µM (≈ 0.419 µg/mL)
